What was measured:
MV4-11 [1] = test: Cell cycle arrest in human MV4-11 cells assessed as accumulation at G1 phase at GI50 after 24 hrs by propidium iodide staining based flow cytometry (reference value: 58.99%); assay type: functional
Method in brief: (§1)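 MV4-11 cells were treated with increasing concentrations for 24 h. Cells were then harvested, fixed and stained with propidium iodide before flow cytometric cell cycle analysis.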

MV4-11 [2] = test: Induction of apoptosis in human MV4-11 cells assessed as necrotic cells at GI50 after 24 hrs by annexin V/propidium iodide staining based flow cytometry (reference value: 0.06%); assay type: functional
MV4-11 [3] = test: Induction of apoptosis in human MV4-11 cells assessed as viable cells at GI50 after 24 hrs by annexin V/propidium iodide staining based flow cytometry (reference value: 93.05%); assay type: functional
[4] = Growth inhibition of human M249R cells after 72 hrs by resazurin or MTT assay; assay type: functional; details: M249, 72 h
MV4-11 [5] = test: Cell cycle arrest in human MV4-11 cells assessed as accumulation at sub-G1 phase at GI50 after 24 hrs by propidium iodide staining based flow cytometry (reference value: 0.91%); assay type: functional; method in brief: as §1
MV4-11 [6] = test: Induction of apoptosis in human MV4-11 cells assessed as early apoptotic cells at GI50 after 24 hrs by annexin V/propidium iodide staining based flow cytometry (reference value: 2.01%); assay type: functional
MOLM-13 = test: Growth inhibition of human MOLM13 cells after 72 hrs by resazurin or MTT assay; assay type: functional; details: MOLM-13, 72 h
PC-3 = test: Growth inhibition of human PC3 cells after 72 hrs by resazurin or MTT assay; assay type: functional; details: PC-3, 72 h
MV4-11 [7] = test: Cell cycle arrest in human MV4-11 cells assessed as accumulation at sub-G1 phase at 5 times GI50 after 24 hrs by propidium iodide staining based flow cytometry (reference value: 0.91%); assay type: functional; method in brief: as §1
LNCaP C4-2B = test: Growth inhibition of human C4-2B cells after 72 hrs by resazurin or MTT assay; assay type: functional
MV4-11 [8] = test: Induction of apoptosis in human MV4-11 cells assessed as late apoptotic cells at 10 times GI50 after 24 hrs by annexin V/propidium iodide staining based flow cytometry (reference value: 4.87%); assay type: functional
MV4-11 [9] = test: Induction of apoptosis in human MV4-11 cells assessed as viable cells at 5 times GI50 after 24 hrs by annexin V/propidium iodide staining based flow cytometry (reference value: 93.05%); assay type: functional
MDA-MB-453 = test: Growth inhibition of human MDA-MB-453 cells after 72 hrs by MTT assay; assay type: functional; details: MDA-MB-453, 72 h
Method in brief: (§2)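 72 h antiproliferation assay, resazurin read-out for MV4-11 and MTT read-out for MDA-MB-453; values from at least two replicates.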

MV4-11 [10] = test: Cell cycle arrest in human MV4-11 cells assessed as accumulation at S phase at 5 times GI50 after 24 hrs by propidium iodide staining based flow cytometry (reference value: 21.97%); assay type: functional; method in brief: as §1
[11] = Growth inhibition of human M229 cells after 72 hrs by resazurin or MTT assay; assay type: functional; details: M229, 72 h
MV4-11 [12] = test: Induction of apoptosis in human MV4-11 cells assessed as late apoptotic cells at GI50 after 24 hrs by annexin V/propidium iodide staining based flow cytometry (reference value: 4.87%); assay type: functional
MV4-11 [13] = test: Cell cycle arrest in human MV4-11 cells assessed as accumulation at sub-G1 phase at 10 times GI50 after 24 hrs by propidium iodide staining based flow cytometry (reference value: 0.91%); assay type: functional; method in brief: as §1
MV4-11 [14] = test: Induction of apoptosis in human MV4-11 cells assessed as early apoptotic cells at 10 times GI50 after 24 hrs by annexin V/propidium iodide staining based flow cytometry (reference value: 2.01%); assay type: functional
A2780 = test: Growth inhibition of human A2780 cells after 72 hrs by resazurin or MTT assay; assay type: functional; details: A2780, 72 h
MV4-11 [15] = test: Induction of apoptosis in human MV4-11 cells assessed as late apoptotic cells at 5 times GI50 after 24 hrs by annexin V/propidium iodide staining based flow cytometry (reference value: 4.87%); assay type: functional
[16] = Growth inhibition of nontransformed human BPH1 cells after 72 hrs by resazurin or MTT assay; assay type: cell-based; details: BPH-1 cells (nontransformed)
MV4-11 [17] = test: Growth inhibition of human MV4-11 cells after 72 hrs by resazurin assay; assay type: functional; details: MV4-11, 72 h; method in brief: as §2
MV4-11 [18] = test: Cell cycle arrest in human MV4-11 cells assessed as accumulation at G2/M phase at GI50 after 24 hrs by propidium iodide staining based flow cytometry (reference value: 18.11%); assay type: functional; method in brief: as §1
MV4-11 [19] = test: Cell cycle arrest in human MV4-11 cells assessed as accumulation at G2/M phase at 10 times GI50 after 24 hrs by propidium iodide staining based flow cytometry (reference value: 18.11%); assay type: functional; method in brief: as §1
MV4-11 [20] = test: Cell cycle arrest in human MV4-11 cells assessed as accumulation at G1 phase at 10 times GI50 after 24 hrs by propidium iodide staining based flow cytometry (reference value: 58.99%); assay type: functional; method in brief: as §1
MCF7 = test: Growth inhibition of human MCF7 cells after 72 hrs by resazurin or MTT assay; assay type: functional; details: MCF7, 72 h
[21] = Growth inhibition of human M249 cells after 72 hrs by resazurin or MTT assay; assay type: functional; details: M249, 72 h
MV4-11 [22] = test: Induction of apoptosis in human MV4-11 cells assessed as early apoptotic cells at 5 times GI50 after 24 hrs by annexin V/propidium iodide staining based flow cytometry (reference value: 2.01%); assay type: functional
MV4-11 [23] = test: Induction of apoptosis in human MV4-11 cells assessed as necrotic cells at 5 times GI50 after 24 hrs by annexin V/propidium iodide staining based flow cytometry (reference value: 0.06%); assay type: functional
NB-4 = test: Growth inhibition of human NB4 cells after 72 hrs by resazurin or MTT assay; assay type: functional; details: NB-4, 72 h
MV4-11 [24] = test: Induction of apoptosis in human MV4-11 cells assessed as viable cells at 10 times GI50 after 24 hrs by annexin V/propidium iodide staining based flow cytometry (reference value: 93.05%); assay type: functional
DU-145 = test: Growth inhibition of human DU145 cells after 72 hrs by resazurin or MTT assay; assay type: functional; details: DU-145, 72 h
[25] = Growth inhibition of human MRC5 cells after 72 hrs by resazurin or MTT assay; assay type: cell-based
MV4-11 [26] = test: Cell cycle arrest in human MV4-11 cells assessed as accumulation at S phase at 10 times GI50 after 24 hrs by propidium iodide staining based flow cytometry (reference value: 21.97%); assay type: functional; method in brief: as §1
MDA-MB-468 = test: Growth inhibition of human MDA-MB-468 cells after 72 hrs by resazurin or MTT assay; assay type: functional; details: MDA-MB-468, 72 h
MV4-11 [27] = test: Induction of apoptosis in human MV4-11 cells assessed as necrotic cells at 10 times GI50 after 24 hrs by annexin V/propidium iodide staining based flow cytometry (reference value: 0.06%); assay type: functional
MV4-11 [28] = test: Cell cycle arrest in human MV4-11 cells assessed as accumulation at G2/M phase at 5 times GI50 after 24 hrs by propidium iodide staining based flow cytometry (reference value: 18.11%); assay type: functional; method in brief: as §1
[29] = Growth inhibition of human M238 cells after 72 hrs by resazurin or MTT assay; assay type: functional; details: M238, 72 h
MV4-11 [30] = test: Cell cycle arrest in human MV4-11 cells assessed as accumulation at G1 phase at 5 times GI50 after 24 hrs by propidium iodide staining based flow cytometry (reference value: 58.99%); assay type: functional; method in brief: as §1

| Compound | Activity (MV4-11 [1]) [%] | Activity (MV4-11 [2]) [%] | Activity (MV4-11 [3]) [%] | GI50 [4] [nM] | Activity (MV4-11 [5]) [%] | Activity (MV4-11 [6]) [%] | GI50 (MOLM-13) [nM] | GI50 (PC-3) [nM] | Activity (MV4-11 [7]) [%] | GI50 (LNCaP C4-2B) [µM] | Activity (MV4-11 [8]) [%] | Activity (MV4-11 [9]) [%] | GI50 (MDA-MB-453) [nM] | Activity (MV4-11 [10]) [%] | GI50 [11] [nM] | Activity (MV4-11 [12]) [%] | Activity (MV4-11 [13]) [%] | Activity (MV4-11 [14]) [%] | GI50 (A2780) [nM] | Activity (MV4-11 [15]) [%] | also measured |
| --- | --- | --- | --- | --- | --- | --- | --- | --- | --- | --- | --- | --- | --- | --- | --- | --- | --- | --- | --- | --- | --- |
| CC(=O)c1c(C)c2cnc(Nc3ccc(N4CCNCC4)cn3)nc2n(C2CCCC2)c1=O [PALBOCICLIB] | 75.13 | 0.17 | 90.99 | 2960 | 1.32 | 2.54 | 62 | 71 | 1.81 | 4.15 | 7.65 | 90.49 | 326 | 5.07 | 1220 | 6.28 | 1.72 | 2.31 | 32 | 7.16 | GI50 at 72 h [16]: 7.44 µM; GI50 (MV4-11 [17]): 50 nM; Activity (MV4-11 [18]): 11.49%; Activity (MV4-11 [19]): 4.12%; Activity (MV4-11 [20]): 89.5%; GI50 (MCF7): 557 nM; GI50 [21]: 1990 nM; Activity (MV4-11 [22]): 2.14%; Activity (MV4-11 [23]): 0.21%; GI50 (NB-4): 66 nM; Activity (MV4-11 [24]): 89.91%; GI50 (DU-145): 5.79 µM; GI50 at 72 h [25]: > 10 µM; Activity (MV4-11 [26]): 4.67%; GI50 (MDA-MB-468): 5.96 µM; Activity (MV4-11 [27]): 0.12%; Activity (MV4-11 [28]): 4.13%; GI50 [29]: 1970 nM; Activity (MV4-11 [30]): 88.99% |
| Cc1nc(NC2CCCC2)sc1-c1ccnc(Nc2ccc(N3CCOCC3)cn2)n1 | 63.57 | 0.06 | 92.71 | 38 | 3.43 | 2.33 | 385 | 150 | 4.09 | > 10 | 7.27 | 90.43 | 3680 | 13.85 | 150 | 4.9 | 2.6 | 2.83 | 58 | 7.03 | GI50 at 72 h [16]: > 10 µM; GI50 (MV4-11 [17]): 209 nM; Activity (MV4-11 [18]): 15.3%; Activity (MV4-11 [19]): 5.75%; Activity (MV4-11 [20]): 81.18%; GI50 (MCF7): 1890 nM; GI50 [21]: 82 nM; Activity (MV4-11 [22]): 2.37%; Activity (MV4-11 [23]): 0.16%; GI50 (NB-4): 681 nM; Activity (MV4-11 [24]): 89.53%; GI50 (DU-145): > 10 µM; GI50 at 72 h [25]: > 10 µM; Activity (MV4-11 [26]): 10.53%; GI50 (MDA-MB-468): > 10 µM; Activity (MV4-11 [27]): 0.35%; Activity (MV4-11 [28]): 10.91%; GI50 [29]: 2200 nM; Activity (MV4-11 [30]): 71.66% |
